Assay results from different studies.
Target: Serine/threonine-protein kinase haspin (HASPIN, Homo sapiens, UniProt Q8TF76)
Residues used in one study (Q8TF76 1-798): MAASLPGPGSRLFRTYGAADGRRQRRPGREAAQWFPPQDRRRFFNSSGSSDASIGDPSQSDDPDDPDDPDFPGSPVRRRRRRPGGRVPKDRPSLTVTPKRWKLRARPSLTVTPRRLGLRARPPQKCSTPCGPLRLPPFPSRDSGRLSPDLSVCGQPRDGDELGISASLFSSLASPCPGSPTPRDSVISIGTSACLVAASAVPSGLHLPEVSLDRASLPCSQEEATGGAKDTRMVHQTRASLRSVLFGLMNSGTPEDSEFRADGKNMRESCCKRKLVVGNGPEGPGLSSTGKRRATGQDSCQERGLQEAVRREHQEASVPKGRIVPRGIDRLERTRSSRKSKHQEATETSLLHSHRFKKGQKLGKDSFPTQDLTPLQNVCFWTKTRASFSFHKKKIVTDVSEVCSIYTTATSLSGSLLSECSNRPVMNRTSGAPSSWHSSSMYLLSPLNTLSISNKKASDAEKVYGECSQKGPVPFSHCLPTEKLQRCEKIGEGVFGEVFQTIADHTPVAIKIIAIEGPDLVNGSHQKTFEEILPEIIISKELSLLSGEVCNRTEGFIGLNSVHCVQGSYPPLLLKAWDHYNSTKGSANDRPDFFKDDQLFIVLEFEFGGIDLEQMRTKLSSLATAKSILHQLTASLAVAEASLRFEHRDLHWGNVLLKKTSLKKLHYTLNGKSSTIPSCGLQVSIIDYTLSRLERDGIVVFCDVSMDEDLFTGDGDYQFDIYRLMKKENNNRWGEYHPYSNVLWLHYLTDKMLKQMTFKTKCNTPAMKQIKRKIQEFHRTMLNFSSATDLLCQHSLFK

SMILES | test | setting | quantity | result
C#Cc1n[nH]c2c(-c3cn(C(C)c4ccccn4)c(=O)[nH]c3=O)cc(F)cc12 (stereo not shown) | enzyme activity, inhibitor | 1 µM | inhibition | 18.9%
Cn1cc(-c2cc(F)cc(N3CCn4c(cc5c4CCCC5)C3=O)c2CO)cc(Nc2ccc(N3CCN(C4COC4)CC3)cn2)c1=O | enzyme activity, inhibitor | 0.1 µM | inhibition | 8%
COc1ncccc1-c1cnn2ccc(N3CCN(C(=O)OC(C)C)CC3)nc12 | binding, competition with immobilised ligand | 1 µM | remaining binding | 80%
Cn1cncc1[C@](O)(COc1ccc(C#N)cc1-c1ccc(OC(F)(F)F)cc1)c1ccc(C#N)cc1 | cell-free assay, competition with immobilised ligand | 1 µM | remaining binding | 100%
Cn1cc(-c2cccc(N3CCc4c(sc5c4CC(C)(C)C5)C3=O)c2CO)cc(Nc2ccncn2)c1=O | enzyme activity, inhibitor | 1 µM | inhibition | -1%
O=c1[nH]c2ccccc2n1C1CCN(Cc2ccc(-c3[nH]c4cc5ncnc5cc4nc3-c3ccccc3)cc2)CC1 | cell-free assay | 0.5 µM | remaining signal | 106%
C#Cc1n[nH]c2c(-c3cn([C@@H](C)c4ccccc4)c(=O)[nH]c3=O)cc(F)cc12 | enzyme activity, inhibitor | 0.1 µM | inhibition | -5.9%
CC(C)(C)c1cc(C=C(C#N)C#N)cc(Br)c1O | enzyme activity, inhibitor | 0.5 µM | remaining activity | 67.2%
N#CC1(c2ccccn2)CCN(Cc2cc(C(=O)O)c(=O)n3ccccc23)CC1 | cell-free assay, competition with immobilised ligand | 1 µM | remaining binding | 100%
Nc1ncc(-c2nc(N3CCOCC3)nc(N3CCOCC3)n2)c(C(F)F)n1 | binding, competition with immobilised ligand | 10 µM | remaining binding | 71%
